Measured values published in ChEMBL document CHEMBL1131324 (J Med Chem, 1998).

What was measured:
[1] = target: T1, 5-hydroxytryptamine receptor 1B (Homo sapiens, UniProt P28222); assay: Binding affinity for human 5-hydroxytryptamine 1B receptor
[2] = target: 5-hydroxytryptamine receptor 1D (Homo sapiens, UniProt P28221); assay: Binding affinity for human 5-hydroxytryptamine 1D receptor
[3] = target: T1, 5-hydroxytryptamine receptor 1B; assay: Effect of compound on [35S]GTP-gamma-S, radioligand binding CHO cells expressing human 5-hydroxytryptamine 1B receptor; assay type: functional, cell-based
[4] = target: 5-hydroxytryptamine receptor 2A (Homo sapiens, UniProt P28223); assay: Binding affinity for human 5-hydroxytryptamine 2A receptor
5-hydroxytryptamine receptor 2A, sequence (P28223 whole entry): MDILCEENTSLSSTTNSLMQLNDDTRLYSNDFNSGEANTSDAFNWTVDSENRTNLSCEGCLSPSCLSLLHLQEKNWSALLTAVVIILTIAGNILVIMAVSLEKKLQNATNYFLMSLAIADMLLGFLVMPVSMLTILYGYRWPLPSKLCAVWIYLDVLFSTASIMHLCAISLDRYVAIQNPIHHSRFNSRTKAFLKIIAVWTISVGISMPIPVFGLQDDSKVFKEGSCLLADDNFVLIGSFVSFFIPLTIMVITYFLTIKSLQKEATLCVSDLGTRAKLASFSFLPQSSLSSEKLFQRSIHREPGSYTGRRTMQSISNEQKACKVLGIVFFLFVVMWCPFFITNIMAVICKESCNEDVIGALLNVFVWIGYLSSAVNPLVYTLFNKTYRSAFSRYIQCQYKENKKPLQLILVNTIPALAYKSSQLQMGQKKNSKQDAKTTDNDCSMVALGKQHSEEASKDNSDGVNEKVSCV
Summary of the method: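 Human cloned receptor expressed in HEK 293 cells; displacement of [³H]ketanserin in 50 mM Tris-HCl (pH 7.7 at 25 °C). Test compound over a concentration range, 30-45 min at 37 °C; filtration with ice-cold buffer wash, bound label by scintillation counting; pKi reported as mean (SEM, n) or individual values where n = 2.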

T1 sequence (P28222 whole entry): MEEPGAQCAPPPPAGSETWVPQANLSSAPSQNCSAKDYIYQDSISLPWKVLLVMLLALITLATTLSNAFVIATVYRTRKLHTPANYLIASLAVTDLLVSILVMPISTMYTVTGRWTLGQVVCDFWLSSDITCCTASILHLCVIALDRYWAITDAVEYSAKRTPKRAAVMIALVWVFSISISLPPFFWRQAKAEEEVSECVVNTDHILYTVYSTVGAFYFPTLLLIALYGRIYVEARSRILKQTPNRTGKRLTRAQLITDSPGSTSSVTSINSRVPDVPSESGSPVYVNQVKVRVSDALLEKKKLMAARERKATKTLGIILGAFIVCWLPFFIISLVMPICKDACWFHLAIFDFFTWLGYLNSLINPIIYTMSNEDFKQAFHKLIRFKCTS
5-hydroxytryptamine receptor 1D, sequence (P28221 whole entry): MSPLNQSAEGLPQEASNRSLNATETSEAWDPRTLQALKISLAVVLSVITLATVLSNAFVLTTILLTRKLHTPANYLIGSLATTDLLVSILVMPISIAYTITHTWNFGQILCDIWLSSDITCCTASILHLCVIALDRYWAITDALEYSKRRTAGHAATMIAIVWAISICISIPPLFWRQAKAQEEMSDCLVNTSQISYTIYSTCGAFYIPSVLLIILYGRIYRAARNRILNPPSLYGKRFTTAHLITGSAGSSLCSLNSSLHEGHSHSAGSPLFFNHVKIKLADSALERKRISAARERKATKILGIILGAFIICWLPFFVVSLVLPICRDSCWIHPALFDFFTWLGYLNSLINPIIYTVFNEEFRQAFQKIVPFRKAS

Compound	Ki [1] [nM]	Ki [2] [nM]	[35S]GTPγS binding stimulation [3] [%]	Ki [4] [nM]
Cc1nc(-c2ccc(-c3ccc(C(=O)Nc4ccc5c(c4)C4(CCN(C)CC4)CO5)cc3)c(C)c2)no1	31.6	2000	-64	1000
Cc1cc(C(=O)Nc2ccc(C)c(N3CCN(C)CC3)c2)ccc1Br	12.6	39.8	–	126
Cc1nc(-c2ccc(-c3ccc(C(=O)Nc4ccc5c(c4)N(CCN(C)C)CCO5)cc3)c(C)c2)no1	2.51	20	91	3.98
COc1ccc(NC(=O)c2ccc(-c3ccc(-c4noc(C)n4)cc3C)cc2)cc1OCCN(C)C	–	31.6	139	–
Cc1cc(C(=O)Nc2cccc(N3CCN(C)CC3)c2)ccc1Br	126	200	–	316
